V1R ag counter – V1a receptor agonism, counter-screen for OXTR agonists; P37288; CHO-V1R cells, Fluo-8 calcium fluorescence, agonist mode; 0% DMSO, 100% 3 nM vasopressin; activation, % at 3 µM; 320,000 tested, 0.25% active; AID 2797;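 active means activation above the mean activation of all tested compounds plus 3 SD, per screening run, cut at about 20% in these data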;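 further: signal is peak over basal fluorescence ratio across a 100 second FLIPR read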
Target sequence (P37288 whole entry, looked up): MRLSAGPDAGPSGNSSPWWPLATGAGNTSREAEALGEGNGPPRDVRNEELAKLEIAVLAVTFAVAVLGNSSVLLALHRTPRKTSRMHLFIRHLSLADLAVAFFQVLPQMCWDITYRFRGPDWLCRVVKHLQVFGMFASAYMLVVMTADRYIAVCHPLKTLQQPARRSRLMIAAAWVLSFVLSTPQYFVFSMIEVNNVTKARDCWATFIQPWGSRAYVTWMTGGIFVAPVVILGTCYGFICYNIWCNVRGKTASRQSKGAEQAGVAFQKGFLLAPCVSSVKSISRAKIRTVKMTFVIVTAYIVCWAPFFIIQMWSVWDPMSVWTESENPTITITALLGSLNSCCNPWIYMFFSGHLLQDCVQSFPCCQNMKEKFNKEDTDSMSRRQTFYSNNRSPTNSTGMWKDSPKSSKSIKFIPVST
OXTR potentiate – potentiates the human oxytocin receptor response. 320,000 tested, 0.061% active. CHO-OTR cells, Fluo-8 calcium fluorescence, potentiator mode; 0% = oxytocin EC15, 100% = EC100. activation, % at 3 µM. AID 2445. P30559;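 active means activation above that plate's cutoff, the mean activation of tested compounds plus 3 SD, cut at about 6.6% in these data, passing the limit was not always enough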
Target sequence (P30559 whole entry, looked up): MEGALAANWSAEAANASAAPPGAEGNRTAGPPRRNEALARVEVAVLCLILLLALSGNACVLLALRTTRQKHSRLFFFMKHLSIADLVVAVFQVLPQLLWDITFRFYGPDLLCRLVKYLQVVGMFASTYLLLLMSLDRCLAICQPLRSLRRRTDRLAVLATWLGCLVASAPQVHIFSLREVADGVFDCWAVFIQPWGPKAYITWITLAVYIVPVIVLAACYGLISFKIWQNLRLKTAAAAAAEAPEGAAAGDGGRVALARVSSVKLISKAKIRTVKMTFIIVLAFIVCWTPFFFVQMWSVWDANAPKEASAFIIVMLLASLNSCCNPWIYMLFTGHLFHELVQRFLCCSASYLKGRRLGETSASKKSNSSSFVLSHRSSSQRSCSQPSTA
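System: human OTR in CHO cells / Also added: sub-maximal oxytocin, roughly EC15 / Control set: EC15 oxytocin low, 75 nM oxytocin high / Schedule: 6 min compound pre-incubation at room temperature, 100 s kinetic read / Compound: single-point 3.0 µM / Replication: singlicate / Technique: Fluo-8 calcium dye fluorescence / Read-out basis: % activation of max/min ratio relative to oxytocin controls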
TRPML3 agonist – activates the human TRPML3 channel. 220,000 tested, 0.29% active. HEK293 TRPML3-YFP, Fluo-8 calcium fluorescence; 100% = the carbachol control signal. activation, % at 3 µM. AID 1448. Q8TDD5;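 active means activation above its plate's cutoff, the mean activation of the plate's test wells plus 3 SD, cut at about 12% in these data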
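Material: TRPML3-YFP stable HEK293 cells | Dosing: One concentration, 3 µM nominal, 0.3% DMSO | Timing: 125 s total fluorescence read per well | Technique: Fluo-8 calcium dye fluorescence, ex 470-495, em 515-575 nm | Measure: Percent activation from peak-to-basal fluorescence ratio, scaled between DMSO and carbachol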
OXTR agonist – human OXTR agonism; CHO-OTR cells, Fluo-8 calcium fluorescence; normalized: DMSO 0%, oxytocin 100%; AID 2435; P30559; 320,000 tested, 0.32% active; activation, % at 3 µM;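 active means activation above the mean of all tested compounds plus 3 SD, cutoff set per screening run, cut at about 20% in these data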;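 further: peak over basal fluorescence ratio from a 100 s FLIPR kinetic read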
TRPN1 ag – activates the zebrafish TRPN1 channel. AID 1424. HEK293 zebrafish TRPN1-YFP, Fluo-8 calcium fluorescence; 100% = response to 87 µM carbachol. activation, % at 3 µM. 220,000 tested, 0.18% active;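 active means activation above its plate's cutoff, the mean activation of test wells on that plate plus 3 SD, cut at about 19% in these data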
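Material: zebrafish TRPN1-YFP in HEK293 cells. Doses: one dose of 3 µM, 0.3% DMSO. Incubation: dye 1 h 37 °C plus 30 min RT. Measured by: intracellular calcium fluorescence with Fluo-8.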
TRPN1 counter – activates zebrafish TRPN1, counter-screen for TRPML3 agonists; shares compounds with TRPML3 agonist; HEK293 zebrafish TRPN1-YFP, Fluo-8 calcium fluorescence; scaled: carbachol wells 100%, DMSO wells 0%; activation, % at 3 µM; 310 tested, 10% active; AID 1525;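 active means mean activation over replicates above a set limit taken from the earlier TRPN1 channel primary screen, cut at about 19% in these data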
TRPML3 ag conf – confirmation of human TRPML3 channel agonists; HEK293 TRPML3-YFP, Fluo-8 calcium fluorescence; 100% set by carbachol, 0% by DMSO; 310 tested, 80% active; shares compounds with TRPML3 agonist; activation, % at 3 µM; AID 1526;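 active means activation above a set limit derived from the earlier primary screen, cut at about 12% in these data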
OXTR ag confirm – confirmation of human oxytocin receptor agonists. CHO-OTR cells, Fluo-8 calcium fluorescence, agonist. 390 tested, 20% active. activation, % at 3 µM. shares compounds with OXTR agonist;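 active means mean activation above about 20% derived from the earlier single-dose screen, limit read from the data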;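 further: peak over minimum fluorescence ratio per well during a 100 second FLIPR read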
V1aR counter 3x – counter-screen for oxytocin receptor agonists: V1a receptor agonists; shares compounds with OXTR agonist; CHO-V1R cells, Fluo-8 calcium fluorescence, agonist; activation, % at 3 µM; 390 tested, 10% active; AID 434991;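 active means mean activation over triplicate exceeds the hit threshold set in the earlier primary screen, cut at about 20% in these data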;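 further: peak over basal fluorescence ratio within a 100 second read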
Large screens that a line does not name were inactive (follow-up assays come after a bar, where shown). Sampled rows, rich in hits. Any-hit rate of the full collection: about 0.58%.

CC1=C/C(=N\OS(=O)(=O)c2ccccc2)C(C)=CC1=O	TRPML3 agonist 13.3, OXTR agonist 19.9 | TRPN1 counter 20.2 | TRPML3 ag conf 41.6 | OXTR ag confirm inactive | V1aR counter 3x inactive
CO/N=C/c1ccc(N2CCN(C(=O)c3ccc(Cl)cc3Cl)CC2)c([N+](=O)[O-])c1	OXTR agonist 27 | OXTR ag confirm inactive | V1aR counter 3x inactive
O=C(CNC(=O)OCc1ccccc1)Nc1ccc(F)cc1	none (no result: TRPML3 agonist, TRPN1 ag)
CC1CCCC(NC(=O)C2CCN(S(=O)(=O)c3cnc[nH]3)CC2)C1C (stereo unspecified)	none (no result: TRPML3 agonist, TRPN1 ag)
C/C(=N/O)c1cc(C(C)(C)C)c(O)c(C(C)(C)C)c1	OXTR agonist 21 | OXTR ag confirm inactive | V1aR counter 3x inactive
O=C(Nc1ccc(N2CCN(c3ccc(C(F)(F)F)cn3)CC2)nc1)c1cccs1	none
CC12CCC(C(=O)N(CSC(=S)N/N=C\c3ccccc3Cl)C1=O)C2(C)C (stereo unspecified)	TRPML3 agonist 38.4 | TRPN1 counter inactive | TRPML3 ag conf inactive
COC(=O)CSc1nccc(C)n1	none
O=C(Cc1cccs1)N(Cc1ccco1)C1(C(=O)NC2CCCC2)CCCCC1	OXTR agonist 20 | OXTR ag confirm inactive | V1aR counter 3x inactive
Cc1ccc(C(C)NC(=O)/C(C#N)=C\c2c(C)[nH]c3ccccc23)cc1 (stereo unspecified)	OXTR agonist 26.6 | OXTR ag confirm inactive | V1aR counter 3x inactive
O=C(OCCN1C(=O)c2cccc3c(N4CCOCC4)ccc(c23)C1=O)c1ccc(Cl)cc1Cl	none
N#C/C(=C\c1ccc(O)cc1)C(=O)NCc1cccc(Cl)c1	OXTR agonist 20.3 (no result: TRPML3 agonist, TRPN1 ag) | OXTR ag confirm inactive | V1aR counter 3x inactive
COc1cc(CNCCO)cc(Cl)c1OCc1ccc(Cl)cc1Cl	OXTR agonist 20.0 | OXTR ag confirm inactive | V1aR counter 3x inactive
c1ccc2c(c1)OCCOCCOCCOCCOCCOc1ccccc1OCCOCCOCCO2	TRPML3 agonist 11.6, OXTR agonist 21.0 | TRPN1 counter 25.0 | TRPML3 ag conf inactive | OXTR ag confirm inactive | V1aR counter 3x inactive
CCC1CCCCN1S(=O)(=O)c1ccc(S(=O)(=O)N(Cc2cccs2)C2CC2)cc1 (stereo unspecified)	TRPML3 agonist 94.7 | TRPN1 counter inactive | TRPML3 ag conf 112.2
COc1ccc(C(C(=O)NC2CCCC2)N(Cc2ccccc2)C(=O)c2nsc(Cl)c2Cl)cc1 (stereo unspecified)	TRPML3 agonist 17.0 | TRPN1 counter inactive | TRPML3 ag conf 24.5
Cc1cc(C)[n+](Cc2ccccc2)cc1C(N)=O	none (no result: TRPML3 agonist, TRPN1 ag)
CCOC(=O)C1=C(N)N2C(=O)C(C)SC2=C(C(=O)OC)C1c1ccccc1OC (stereo unspecified)	OXTR agonist 31.1 | OXTR ag confirm inactive | V1aR counter 3x inactive
CC12CCC(C(=O)N(CC(=O)O)C1=O)C2(C)C (stereo unspecified)	none
Cc1cccc(OCC(O)Cn2c(=N)n(Cc3ccccc3)c3ccccc32)c1 (stereo unspecified)	OXTR agonist 31 | OXTR ag confirm inactive | V1aR counter 3x inactive
O=S(=O)(c1ccc(N2CCC(c3ccc(Cl)cc3)=N2)cc1)N(CCO)CCO	none
Cc1cc(NC(=O)C(C)SCC(=O)OCC(=O)Nc2c(C)cccc2C(C)C)no1 (stereo unspecified)	none (no result: TRPML3 agonist, TRPN1 ag)
CC1(c2ccc(OC(F)F)cc2)NC(=O)N(CC(=O)NCCC2=CCCCC2)C1=O (stereo unspecified)	none (no result: TRPML3 agonist, TRPN1 ag)
COC(=O)CN(C)C(=O)c1ccc(OC2CCN(S(=O)(=O)N(C)C)CC2)cc1	none (no result: TRPML3 agonist, TRPN1 ag)
CCc1ccc(Nc2n[n+](-c3ccccc3)c(-c3ccc(OCc4ccccc4)cc3)s2)cc1	none (no result: TRPML3 agonist, TRPN1 ag)
CCc1ccccc1OC[C@@H](O)CN[C@H]1CCCc2ccccc21	OXTR agonist 22.3 (no result: TRPML3 agonist, TRPN1 ag) | OXTR ag confirm inactive | V1aR counter 3x inactive
CC(=O)c1sc(NC(=O)C2(F)C(F)(F)C(F)(F)C(F)(F)C(F)(F)C2(F)F)nc1C	TRPML3 agonist 21.7, OXTR agonist 20.9 | TRPN1 counter 30.9 | TRPML3 ag conf 15.7 | OXTR ag confirm inactive | V1aR counter 3x inactive
Cc1ccc(NC(N)=S)cc1C	none
CC12CCC(C(=O)N(CSC(=S)N/N=C\c3ccccc3)C1=O)C2(C)C (stereo unspecified)	TRPML3 agonist 43.3 | TRPN1 counter inactive | TRPML3 ag conf inactive
CN1C(=O)c2ccc(N3CCCC3)cc2C1=O	none
Cc1ccccc1-n1sc2cc(F)ccc2c1=O	OXTR agonist 23.2 | OXTR ag confirm inactive | V1aR counter 3x inactive
O=C(NC12CC3CC(CC(C3)C1)C2)c1ccccc1O	OXTR agonist 23.8 | OXTR ag confirm inactive | V1aR counter 3x inactive
C=CCOC(=O)C1=C[C@@H](c2csc3ccccc23)[C@H](CCCO)[C@@H](OCC)O1	none (no result: TRPML3 agonist, TRPN1 ag)
CCCc1ccc(Oc2c(-c3ccc(O)c(C)c3O)n[nH]c2C)cc1	OXTR agonist 19.6 | OXTR ag confirm 21.7 | V1aR counter 3x inactive
CCOC(=O)c1c(CSc2ccc(C)cc2)oc2ccc(O)cc12	TRPML3 agonist 29.9 | TRPN1 counter inactive | TRPML3 ag conf 46.1
CC(=O)NCC(=O)NC1CC(C)(C)Cc2c1cnn2-c1ccccc1 (stereo unspecified)	none (no result: TRPML3 agonist, TRPN1 ag)
Cc1sc(NC(=O)c2ccco2)c(C(c2cccnc2)N2CCN(CCO)CC2)c1C (stereo unspecified)	none
Nc1nonc1C(=O)NCCNCc1cc(Br)ccc1OCc1ccc(F)cc1	OXTR agonist 19.8 | OXTR ag confirm inactive | V1aR counter 3x inactive
CCC(=O)OCC(=O)c1c(N)n(Cc2ccccc2)c(=O)n(C)c1=O	none
CCOC(=O)/C(C#N)=C/Nc1ccccc1NS(=O)(=O)c1cccc(C(C)=O)c1	OXTR agonist 50 | OXTR ag confirm inactive | V1aR counter 3x inactive
COc1cc(/C=C/C(=O)OC(C)C(=O)Nc2c(C)n(C)n(-c3ccccc3)c2=O)ccc1O (stereo unspecified)	none (no result: TRPML3 agonist, TRPN1 ag)
COc1ccc(C(=O)CSc2nnc(Cn3cnc4ccccc43)o2)cc1	OXTR agonist 20 | OXTR ag confirm inactive | V1aR counter 3x inactive
Cc1nn(CC(=O)N2CCC(C(N)=O)CC2)c(=O)c2nn(-c3ccccc3)c(C)c12	none (no result: TRPML3 agonist, TRPN1 ag)
CCN(CC)c1ccc(/C=C/c2nc3ccccc3s2)cc1	none

Source: PubChem BioAssay
